Assay results taken from ChEMBL document CHEMBL1123250, “Chloroalanyl antibiotic peptides: antagonism of their antimicrobial effects by L-alanine and L-alanyl peptides in gram-negative bacteria” (1986).
Several values for one entry are separate records, joined by “and”; a condition that tells them apart may be missing. Equal values may be shown once.

Columns and labels:
[1] = molecular target: Alanine racemase, biosynthetic (Escherichia coli K-12) (UniProt P0A6B4); experiment: (§1) Compound was tested for enzyme activity at a concentration of 100 ug/mL against alanine racemase; per mg of protein
Chain of Alanine racemase, biosynthetic (Escherichia coli K-12) (P0A6B4 whole entry): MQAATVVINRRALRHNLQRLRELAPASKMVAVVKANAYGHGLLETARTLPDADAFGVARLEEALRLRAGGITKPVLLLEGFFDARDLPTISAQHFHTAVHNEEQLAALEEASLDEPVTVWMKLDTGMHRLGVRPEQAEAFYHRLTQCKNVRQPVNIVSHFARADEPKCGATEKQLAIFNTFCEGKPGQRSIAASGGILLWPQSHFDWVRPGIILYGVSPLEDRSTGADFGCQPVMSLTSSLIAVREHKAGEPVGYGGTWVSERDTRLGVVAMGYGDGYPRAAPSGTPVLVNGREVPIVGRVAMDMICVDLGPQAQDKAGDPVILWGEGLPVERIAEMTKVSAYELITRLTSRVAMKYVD
Outline: (§2)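 E. coli JSR-0 was grown at 37 °C in Davis-Mingioli medium with Met and Pro (50 µg/mL each) and Leu, Ile and Val (100 µg/mL each), plus 5% sucrose or 500 µg/mL L-Ala. Agent was added at about 100 Klett units, with 30 min more shaking. Cells were washed in phosphate/EDTA/PLP buffer pH 8.0 and sonicated. D→L racemase was coupled to L-alanine dehydrogenase (10 mM D-Ala, 5 mM NAD+, CHES pH 9.0, 37 °C), reading NADH at 340 nm.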

[2] = molecular target: Alanine racemase, biosynthetic (Escherichia coli K-12) (UniProt P0A6B4); experiment: as §1; outline: as §2; remark: listed apart in the source
Escherichia coli [3] = experiment: Compound was tested for antibacterial activity at a concentration of 50 ug/mL against Escherichia coli ATCC; format: functional
Outline: (§3)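 Agar dilution in defined peptide susceptibility agar with L-Ala or L-Ala-L-Ala added at 25, 50, 100 or 500 µg/mL, and peptide in serial 2-fold dilutions. Inocula were grown overnight in the liquid susceptibility medium and diluted to about 1 x 10^7 cfu/mL, then replicator-spotted. Plates were incubated overnight at 37 °C. MIC was the lowest concentration allowing fewer than 10 colonies at 16-18 h.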

Escherichia coli [4] = experiment: Compound was tested for antibacterial activity at a concentration of 50 ug/mL against Escherichia coli JSR-O; format: functional; outline: as §3
Escherichia coli [5] = experiment: Compound was tested for antibacterial activity at a concentration of 500 ug/mL against Escherichia coli ATCC; format: functional; outline: as §3
Escherichia coli [6] = experiment: Compound was tested for antibacterial activity at a concentration of 500 ug/mL against Escherichia coli JSR-O; format: functional; outline: as §3
Escherichia coli [7] = experiment: Compound was tested for antibacterial activity against Escherichia coli; format: functional
Outline: (§4)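 Agar dilution MIC on defined peptide susceptibility agar. Inoculum made by growing overnight in liquid peptide susceptibility medium, then diluting to about 1 × 10^7 cfu/mL. Applied by Steers replicator to plates carrying serial 2-fold peptide dilutions. Incubated overnight at 37 °C. MIC = lowest concentration allowing growth of fewer than 10 colonies after 16-18 h.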

Escherichia coli [8] = experiment: Compound was tested for antibacterial activity against Escherichia coli JSR-O at a concentration of 25 ug/mL; format: functional; outline: as §3
Escherichia coli [9] = experiment: Compound was tested for antibacterial activity at a concentration of 100 ug/mL against Escherichia coli JSR-O; format: functional; outline: as §3
Escherichia coli [10] = experiment: (§5) Compound was tested for antibacterial activity at a concentration of 25 ug/mL against Escherichia coli ATCC; format: functional; outline: as §3
Escherichia coli [11] = experiment: (§6) Compound was tested for antibacterial activity at a concentration of 25 ug/mL against Escherichia coli JSR-O; format: functional; outline: as §3
Escherichia coli [12] = experiment: as §6; format: functional; outline: as §3; remark: listed apart in the source
Klebsiella aerogenes [13] = experiment: Compound was tested for antibacterial activity against Enterobacter aerogenes at a concentration of 25 ug/mL; format: functional; outline: as §3
Klebsiella aerogenes [14] = experiment: (§7) Compound was tested for antibacterial activity at a concentration of 25 ug/mL against Enterobacter aerogenes; format: functional; outline: as §3
Klebsiella aerogenes [15] = experiment: as §7; format: functional; outline: as §3; remark: listed apart in the source
Klebsiella aerogenes [16] = experiment: Compound was tested for antibacterial activity at a concentration of 50 ug/mL against Enterobacter aerogenes; format: functional; outline: as §3
Enterobacter cloacae [17] = experiment: Compound was tested for antibacterial activity at a concentration of 25 ug/mL against Enterobacter cloacae; format: functional; outline: as §3
Enterobacter cloacae [18] = experiment: Compound was tested for antibacterial activity at a concentration of 50 ug/mL against Enterobacter cloacae; format: functional; outline: as §3
Enterobacter cloacae [19] = experiment: Compound was tested for antibacterial activity at a concentration of 500 ug/mL against Enterobacter cloacae; format: functional; outline: as §3
Shigella flexneri [20] = experiment: Compound was tested for antibacterial activity against Shigella flexneri; format: functional; outline: as §4
Shigella flexneri [21] = experiment: Compound was tested for antibacterial activity against Shigella flexneri at a concentration of 25 ug/mL; format: functional; outline: as §3
Shigella flexneri [22] = experiment: (§8) Compound was tested for antibacterial activity at a concentration of 25 ug/mL against Shigella flexneri; format: functional; outline: as §3
Shigella flexneri [23] = experiment: as §8; format: functional; outline: as §3; remark: listed apart in the source
Shigella flexneri [24] = experiment: Compound was tested for antibacterial activity at a concentration of 50 ug/mL against Shigella flexneri; format: functional; outline: as §3
Shigella flexneri [25] = experiment: Compound was tested for antibacterial activity at a concentration of 500 ug/mL against Shigella flexneri; format: functional; outline: as §3
Staphylococcus aureus [26] = experiment: (§9) Compound was tested for antibacterial activity at a concentration of 25 ug/mL against Staphylococcus aureus; format: functional; outline: as §3
Staphylococcus aureus [27] = experiment: as §9; format: functional; outline: as §3; remark: listed apart in the source
Staphylococcus aureus [28] = experiment: Compound was tested for antibacterial activity at a concentration of 50 ug/mL against Staphylococcus aureus; format: functional; outline: as §3
Enterococcus faecalis [29] = experiment: Compound was tested for antibacterial activity at a concentration of 100 ug/mL against Streptococcus faecalis; format: functional; outline: as §3
Enterococcus faecalis [30] = experiment: (§10) Compound was tested for antibacterial activity at a concentration of 25 ug/mL against Streptococcus faecalis; format: functional; outline: as §3
Enterococcus faecalis [31] = experiment: as §10; format: functional; outline: as §3; remark: listed apart in the source
Enterococcus faecalis [32] = experiment: Compound was tested for antibacterial activity at a concentration of 50 ug/mL against Streptococcus faecalis; format: functional; outline: as §3
Streptococcus agalactiae = experiment: Compound was tested for antibacterial activity against Streptococcus agalactiae; format: functional
Outline: (§11)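 Inoculum made from colonies grown overnight on chocolate or blood agar, resuspended in liquid medium to 10' cfu/mL. Applied by Steers replicator to serial 2-fold peptide dilutions. Incubated overnight at 37 °C under 7% CO2. MIC = lowest concentration giving fewer than 10 colonies at 16-18 h.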

[33] = system: Staphylococcus epidermidis; experiment: Compound was tested for antibacterial activity at a concentration of 50 ug/mL against Staphylococcus epidermidis; format: functional; outline: as §3
Streptococcus pyogenes = experiment: Compound was tested for antibacterial activity against Streptococcus pyogenes; format: functional; outline: as §11
[34] = system: Staphylococcus epidermidis; experiment: (§12) Compound was tested for antibacterial activity at a concentration of 25 ug/mL against Staphylococcus epidermidis; format: functional; outline: as §3
[35] = system: Staphylococcus epidermidis; experiment: as §12; format: functional; outline: as §3; remark: listed apart in the source
Enterococcus faecalis [36] = experiment: Compound was tested for antibacterial activity against Streptococcus faecalis at a concentration of 25 ug/mL; format: functional; outline: as §3
Escherichia coli [37] = experiment: Compound was tested for enzyme activity at a concentration of 100 ug/mL against transaminase B; per mg of protein
Outline: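 E. coli JSR-0 was grown at 37 °C in supplemented Davis-Mingioli medium (Met and Pro; Leu, Ile and Val), with sucrose or L-Ala in some cultures. Agent was added at about 100 Klett units and cells harvested after 30 min. The sonicated homogenate was run with Tris pH 7.8, pyridoxal phosphate and α-ketoglutarate; L-valine started transamination at 37 °C. Timed aliquots were derivatised with 2,4-DNPH, and α-ketoisovalerate hydrazone was read at A430 against a standard curve.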

Enterococcus faecalis [38] = experiment: Compound was tested for antibacterial activity at a concentration of 500 ug/mL against Streptococcus faecalis; format: functional; outline: as §3
Staphylococcus aureus [39] = experiment: (§13) Compound was tested for antibacterial activity against Staphylococcus aureus at a concentration of 25 ug/mL; format: functional; outline: as §3
[40] = system: Staphylococcus epidermidis; experiment: as §13; format: functional; outline: as §3
Escherichia coli [41] = experiment: as §5; format: functional; outline: as §3; remark: listed apart in the source
Klebsiella aerogenes [42] = experiment: Compound was tested for antibacterial activity at a concentration of 500 ug/mL against Enterobacter aerogenes; format: functional; outline: as §3

N[C@@H](CCl)C(=O)N[C@@H](CCl)C(=O)O
12.5 mg/L: MIC (Escherichia coli [7]) | MIC (Klebsiella aerogenes [15])
0.39 mg/L: MIC (Staphylococcus aureus [26]) | MIC [34]
3.12 mg/L: MIC (Escherichia coli [8]) | MIC (Shigella flexneri [23]) | MIC (Streptococcus pyogenes) | MIC (Escherichia coli [41])
50 mg/L: MIC (Escherichia coli [9]; Escherichia coli, read-out: MIC)
>100 mg/L: MIC (Escherichia coli [9])
> 100 mg/L: MIC (Escherichia coli [3]) | MIC (Escherichia coli [4]) | MIC (Escherichia coli [5]) | MIC (Escherichia coli [6]) | MIC (Escherichia coli [10]) | MIC (Escherichia coli [11]) | MIC (Klebsiella aerogenes [14]) | MIC (Klebsiella aerogenes [16]) | MIC (Enterobacter cloacae [17]) | MIC (Enterobacter cloacae [18]) | MIC (Enterobacter cloacae [19]) | MIC (Shigella flexneri [22]) | MIC (Shigella flexneri [24]) | MIC (Shigella flexneri [25]) | MIC (Enterococcus faecalis [29]) | MIC (Enterococcus faecalis [30]) | MIC (Enterococcus faecalis [31]) | MIC (Enterococcus faecalis [32]) | MIC (Enterococcus faecalis [36]) | MIC (Enterococcus faecalis [38]) | MIC (Klebsiella aerogenes [42])
0.05 mg/L: MIC (Staphylococcus aureus [27]) | MIC [35] | MIC (Staphylococcus aureus [39]) | MIC [40]
0.13 µM/min and 0.11 µM/min: Activity (Escherichia coli [37])
6.25 mg/L: MIC (Escherichia coli [12]) | MIC (Klebsiella aerogenes [13]) | MIC (Staphylococcus aureus [28]) | MIC [33]
1.56 mg/L: MIC (Shigella flexneri [21]) | MIC (Streptococcus agalactiae)
0.85 µM/min: Activity [1]
3.25 mg/L: MIC (Shigella flexneri [20])
0.19 µM/min: Activity [2]
